Bioassay records as filed in PubChem.
Shown are actives, neighbours in structure and some others; about 2% of the full set was active somewhere.
TWEAK Fn14 block: inhibitors of TWEAK-Fn14 signaling, primary screen, luciferase reporter cells, uHTS; AID 1159606, 2016; TWEAK-stimulated Fn14 reporter cells, luciferase luminescence, 8 h; 360,000 tested, 2% active; inhibition, % at 10 µM; in the data active = inhibition above about 50%
Xi reactivation: activators of inactive X chromosome reactivation, primary screen, imaging, XiGFP fibroblasts, GFP high-content imaging, set 2; XiGFP mouse fibroblasts, % GFP-positive cells imaging, 3 d; cells co-treated with 5-aza-dC sensitizer; scaled so ellipticine positive control = 100%; activation, % at 7.58 µM; 360,000 tested, 0.055% active; AID 743238, 2013;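 active = mean normalized replicate activation at least 10% and every replicate at or above 10%; inconclusive = only one of the two criteria met; inactive = mean below 10% and not all replicates reach 10%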;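 also: 0% = median of on-plate neutral control wells and 100% = ellipticine 6 µM median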
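assay system = SV40-immortalized XiGFP fibroblast cells, line 68-5-11 | buffer or medium = DMEM plus 5-aza-dC sensitizer | doses = single-point pinned compound dosing | times = 3-day compound exposure, then 15 min fixation at room temperature | benchmarks = positive control ellipticine, 6 µM final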
LGR2 antag: inhibitors of bursicon-induced LGR2 CRE-luciferase signal, primary screen, cell-based, HEK293, CRE-luciferase reporter, bursicon stimulation; Drosophila bursicon receptor LGR2 (rickets); bursicon-stimulated, 4 h; inhibition, % at 9.99 µM; 380,000 tested, 0.35% active; AID 720647, 2013;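 active = drop in luminescence signal, shown as inhibition above about 50% in the replicate tests, limit read from the data, passing the limit was not always enough; inconclusive = probably only some replicates passing the limit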;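 also: agonist challenge used bursicon conditioned medium at about half maximal strength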
CaV13 ICDI inh: Disruptors of the CACNA1D IQ motif to Ca2+-dependent inactivation inhibitor domain association, primary screening, Förster resonance energy transfer in intact living … | HEK cells, CFP/YFP FRET ICDI-IQ, plate reader, 10 min; percent FRET-ratio fall versus neutral wells | AID 743397 | inhibition, % at 12.3 µM | 340,000 tested, 0.098% active;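 active = mean replicate inhibition of at least 30% and at least 1% of replicates passing that level; inconclusive = only one of the two criteria is met; inactive = neither criterion is met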;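 also: 0% = median of the neutral control wells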
TROY NFkB inh: inhibitors of TROY-driven NF-kB signaling, primary screen, Q293 LMP1-TROYcd cells, NF-kB luciferase, uHTS. Q293 LMP1-TROYcd NF-kB luciferase reporter, 4 h. 360,000 tested, 0.98% active. inhibition, % at 10 µM. AID 1347056, 2019;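 active = compounds whose plate-normalised and pattern-corrected inhibition of the luciferase reporter signal at the single screening dose is 50% or more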
Starred values were filed as active, the others as inactive; ? = inconclusive; . = no result shown.

SMILES	TWEAK Fn14 block	Xi reactivation	LGR2 antag	CaV13 ICDI inh	TROY NFkB inh
Nc1nc2ccc(Cl)cc2cc1C(=O)NCCc1c[nH]c2ccccc12	52*	.	.	.	21
CCOc1ccc(NC(=S)Nc2ccc(Br)cc2Cl)cc1	18	0	-8	-2	58*
O=C(N[C@H]1CC[C@@H](CCNS(=O)(=O)Cc2ccccc2)O[C@H]1CO)c1ccc2c(c1)OCO2	.	0	-8	.	.
Oc1ccc(O)c(Cc2nc3ccccc3s2)c1	35	0	32	-7	63*
COc1ccc(-c2c(C)nc3c(-c4ccc(F)cc4)cnn3c2N)cc1	46	0	-74	-14	55*
CCc1ccc(Nc2n[n+](-c3ccccc3)c(-c3ccc(OCc4ccccc4)cc3)s2)cc1	83*	0	-30	-5	36
O=C(C[C@@H]1CC[C@@H]2[C@H](COC[C@H](O)CN2C(=O)c2ccccc2)O1)NCc1ccc(-c2ccccc2)cc1	.	0	-14	.	.
O=c1cc(C(Cl)(Cl)Cl)oc2c1ccc1ccccc12	56*	.	.	-4	49
CCCc1cc(=O)[nH]c(SCC(=O)Nc2ccc(Br)cc2Br)n1	-18	0	-16	-5	68*
O=C1C(C=NCCCN2CCOCC2)=C(O)c2ccccc21	21	.	.	.	58*
C[C@@H]1CN([C@H](C)CO)C(=O)Cc2cc(NC(=O)Nc3cccc4ccccc34)ccc2O[C@@H]1CN(C)S(=O)(=O)c1ccc(Cl)cc1	.	0	6	.	.
COc1ccc(C(=O)Cn2c(C)nc([N+](=O)[O-])c2Br)cc1	50*	0	20	-2	16
Cc1cc(C(=O)CSc2nc3ccccc3c(=O)[nH]2)c(C)n1CC1CCCO1 (configuration not stated)	60*	1	-27	-10	42
Cc1ccc(/C=N/Nc2ccc(C(=O)O)cc2)s1	11	0	90*	-3	-9
C[C@@H]1CN([C@@H](C)CO)C(=O)c2cc(NS(=O)(=O)c3ccc(F)cc3)ccc2O[C@@H]1CN(C)C(=O)Nc1ccc(F)cc1	.	0	12	.	.
CCCNC(=O)N1CC2(C1)CN(Cc1ccccc1)[C@@H](CO)c1[nH]c3cc(OC)ccc3c12	.	0	-31	.	.
Cc1ccccc1NC(=O)N1CCCC(c2nc(-c3ccc(F)cc3)no2)C1 (configuration not stated)	-4	.	.	-4	2
O=C(O)c1[nH]c2ccccc2c1C(c1cc(Br)ccc1O)c1c(C(=O)O)[nH]c2ccccc12	17	0	5	144*	14
CN(c1cccc(NC(=O)c2ccc(N(C)S(=O)(=O)c3ccccc3)cc2)c1)S(C)(=O)=O	42	0	19	5	31
O=C(Nc1ccncc1)Nc1ccncc1	11	0	5	-1	14
C=CCN1c2ccccc2[C@]23C[C@@H](C(=O)OC)N(C(=O)c4ccc(Br)cc4)C2=NC(C(=O)OC)=C(C(=O)OC)[C@H]13	61*	0	7	-5	31
CN(C)c1ccc(C=C2SC(=S)NC2=O)cc1	-25	0	-62	-8	-31
Nc1c(C(=O)NCCN2CCOCC2)c2nc3ccccc3nc2n1CCc1ccccc1F	16	.	.	1	16
COc1ccccc1N/C(N)=N/c1nc(CSc2ccc(C)cc2)cc(=O)[nH]1	44	.	.	-3	14
CCS(=O)(=O)N1CCC2(CC1)CN(C(=O)c1cccc(F)c1)[C@@H](CO)c1c2c2ccc(OC)cc2n1C	.	0	-13	.	.
SMILES	TWEAK Fn14 block	Xi reactivation	LGR2 antag	CaV13 ICDI inh	TROY NFkB inh
Cc1cccc(Cn2ncc(Cl)c(Cl)c2=O)c1	41	.	99*	-8	6
Nc1nccc(-c2cc(-c3ccc(Cl)cc3Cl)no2)n1	78*	0	60*	-5	26
CC(C)(C)c1cc(NC(=O)C2CCCO2)no1 (configuration not stated)	65*	.	-23	-7	61*
CC(/C=N/n1c(-c2cccnc2)n[nH]c1=S)=C\c1ccccc1	6	.	.	-3	19
COc1cc(/C=C2\SC(N)=NC2=O)ccc1O	100*	0	?	-1	39
O=C(Nc1cccc2c1CCCC2)c1cc([N+](=O)[O-])ccc1Cl	51*	.	.	-2	-12
Cc1c(C(=O)Nc2ccc3c(c2)OCCO3)sc2ncnc(N3CCCCC3C)c12 (configuration not stated)	53*	0	-17	-5	47
Cc1ccc2c(c1)c(/C=C/c1cc[n+](C)cc1)c(C)n2C	16	106*	7	-43	37
Cc1nn(CC(=O)O)c(C)c1Cl	9	.	-8	.	8
COc1ccc(-n2cccc2/C=C2/NC(=O)N(c3cccc(Cl)c3)C2=O)cc1	56*	0	.	-21	76*
COc1ccc(N2CCN(C(=O)c3ccc4c(=O)n(CCc5ccc(OC)c(OC)c5)c(=O)[nH]c4c3)CC2)cc1	59*	0	3	-17	13
COCC(=O)N(C)C[C@H]1Oc2cc(-c3ccc(C)cc3)ccc2S(=O)(=O)N([C@@H](C)CO)C[C@@H]1C	.	0	-3	.	.
CCOC(=O)C1=C(N)N(c2ccccc2)C2=C(C(=O)CCC2)C1c1cccnc1 (configuration not stated)	52*	0	15	-5	14
O=C(N[C@@H]1CC[C@@H](CCNC(=O)C2CC2)O[C@@H]1CO)c1ccccn1	.	0	-4	.	.
Cc1cc(Sc2ncnc(N)c2[N+](=O)[O-])ncn1	51*	.	.	.	13
CCC(=O)OCCNc1cc(Sc2nc3ccccc3[nH]2)c2nonc2c1[N+](=O)[O-]	54*	16*	7	-5	54*
